The list is not random: actives were taken first. Their share in the collection is about 6.9%.
Calb biofilm kill – kills Candida albicans biofilms; AID 834; inhibition, % at 6 µM; C. albicans biofilm + clotrimazole, Alamar Blue; 85,000 compounds, 0.14% hits;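 active = inhibition above 20%; inactive = inhibition below 20%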;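 also: preformed 24 hr biofilms exposed to compound for 48 hr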
tolC growth inh – E. coli tolC mutant growth inhibition | E. coli BW25113 tolC mutant growth, OD615 | growth inhibition, % at 10 µM (by protocol) | 65,000 compounds, 2.2% hits | AID 573;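 active = growth inhibition at or above a cutoff equal to the mean over every tested compound plus 3 SD, cut at about 60% in these data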;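 also: growth measured after 20 h incubation at 37 °C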
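Material: E. coli BW25113 ΔtolC::kan, tolC deletion mutant strain. Measure: percent growth inhibition. Schedule: 37 °C, 20 h exposure. Doses: single-point testing at 10 µM. Signal: A615 absorbance measurement. Buffer or medium: kanamycin-containing LB broth (50 µg/mL).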
PTK2B oligo ant – antagonists of human Pyk2 oligomerization; 99,000 compounds, 0.83% hits; Q293 cells, Pyk2 FERM NanoBiT luminescence; active compounds read low; z-score (the deposit names both 25 µM and 10 µM); Q14289;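 active = Z-score of -3 or lower, scaled per plate to the spread of control and sample wells; inactive = z-score above -3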;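 also: negative z-score means lost luminescence so less FERM oligomerization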
Target sequence (Q14289 whole entry, looked up): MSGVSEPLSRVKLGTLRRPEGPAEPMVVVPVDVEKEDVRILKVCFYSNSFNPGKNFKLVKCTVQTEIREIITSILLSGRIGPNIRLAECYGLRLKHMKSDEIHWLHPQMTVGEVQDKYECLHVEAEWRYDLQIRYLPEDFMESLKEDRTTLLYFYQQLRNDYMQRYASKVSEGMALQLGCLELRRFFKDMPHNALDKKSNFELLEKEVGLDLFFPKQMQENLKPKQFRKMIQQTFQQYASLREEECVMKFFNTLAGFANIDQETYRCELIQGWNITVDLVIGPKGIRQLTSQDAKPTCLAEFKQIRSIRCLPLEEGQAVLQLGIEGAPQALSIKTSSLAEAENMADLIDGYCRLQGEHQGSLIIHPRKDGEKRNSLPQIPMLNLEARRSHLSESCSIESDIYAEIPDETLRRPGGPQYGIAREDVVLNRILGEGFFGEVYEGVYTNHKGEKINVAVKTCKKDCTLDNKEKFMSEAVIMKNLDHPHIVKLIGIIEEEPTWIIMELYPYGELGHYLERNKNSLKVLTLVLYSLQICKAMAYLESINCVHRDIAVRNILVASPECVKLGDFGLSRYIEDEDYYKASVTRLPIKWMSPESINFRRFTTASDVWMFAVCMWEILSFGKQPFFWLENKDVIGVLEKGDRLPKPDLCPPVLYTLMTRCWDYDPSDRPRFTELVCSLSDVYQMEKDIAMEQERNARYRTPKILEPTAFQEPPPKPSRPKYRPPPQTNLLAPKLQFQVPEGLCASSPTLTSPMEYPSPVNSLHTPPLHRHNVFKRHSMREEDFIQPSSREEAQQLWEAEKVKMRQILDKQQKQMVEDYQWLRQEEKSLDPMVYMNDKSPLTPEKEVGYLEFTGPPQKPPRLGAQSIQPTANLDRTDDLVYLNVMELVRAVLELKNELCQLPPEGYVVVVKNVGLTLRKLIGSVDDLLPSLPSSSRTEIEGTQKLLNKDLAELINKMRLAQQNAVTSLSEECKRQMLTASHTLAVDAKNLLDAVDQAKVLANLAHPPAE
FAK blocker – inhibitors of human focal adhesion kinase | 97,000 compounds, 0.84% hits | AID 727 | inhibition, %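 (tested at 7 µM)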 | biochemical FAK kinase activity assay; in the data active = inhibition above about 19%
PostGolgi yeast – growth inhibition of a yeast mutant, post-Golgi transport screen | post-Golgi transport phenotypic cell assay | inhibition, % at 10 µM | 98,000 compounds, 0.9% hits;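 also: yeast cells grown in 1536-well plates; yeast grown about 18 h at 30C before absorbance read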
PostGolgi ctrl – growth of the yeast control strain, post-Golgi counter-screen; 98,000 compounds, 5% hits; inhibition, % at 10 µM; AID 738; efflux-deficient yeast background strain, growth absorbance A615, 16 h
Of the large screens only hits and unclear results are named; the others gave an inactive call. Rule as the data show it, unless noted: active = inhibition above about 30%; inactive = the rest.

COc1cc(C2CC(C(F)(F)F)n3ncc(C(=O)O)c3N2)cc(OC)c1OC (stereo unspecified)	none
NC(=O)CC(c1ccccc1)c1ccco1 (stereo unspecified)	none (no result: tolC growth inh)
Cc1sc2nc(CN(Cc3ccccc3)C(=O)NC3CCCCC3)[nH]c(=O)c2c1C	PTK2B oligo ant -3 (no result: tolC growth inh, PostGolgi yeast, PostGolgi ctrl)
O=C(CCNc1cc(Cl)cc(Cl)c1)c1ccco1	tolC growth inh 85
COc1cc2c(cc1NC(=O)c1ccncc1)oc1ccccc12	none (no result: tolC growth inh)
Cc1ccc(S(=O)(=O)c2c(C)nn(C(C)(C)C)c2OC(=O)c2ccc(Br)o2)cc1	PostGolgi yeast 50
Cc1ccc(Sc2c(C=O)c3ccccc3n2C)cc1	PostGolgi ctrl 45 (no result: Calb biofilm kill, tolC growth inh)
Cc1c(C(=O)NNS(=O)(=O)c2ccccc2)sc(=S)n1C	none (no result: Calb biofilm kill, tolC growth inh, FAK blocker, PostGolgi yeast, PostGolgi ctrl)
CC(=O)COC(=O)c1cccc(N2C(=O)C3C4C=CC(C4)C3C2=O)c1 (stereo unspecified)	PostGolgi ctrl 31 (no result: PTK2B oligo ant, FAK blocker)
COC(=O)c1ccc(/C=N/OCC(=O)NC2CCCCCCC2)cc1	none (no result: Calb biofilm kill, tolC growth inh)
Nc1nc2n(n1)C(c1ccco1)CC(c1ccc(Cl)cc1Cl)N2 (stereo unspecified)	none (no result: PTK2B oligo ant, FAK blocker, PostGolgi yeast, PostGolgi ctrl)
CCn1cc(Br)c(C(=O)Nc2ccc(C(=O)OC(C)C)cc2)n1	tolC growth inh 67
C=CCn1c(SCC(=O)Nc2sccc2C(N)=O)nc2sc(CC)cc2c1=O	PTK2B oligo ant -3.5 (no result: tolC growth inh)
CCN1CCN(Cc2ccccc2NC(=O)Nc2ccc(C)cc2)CC1	PostGolgi ctrl 35
COc1ccc(-c2nn3c(-c4ccco4)nnc3s2)cc1OC	PostGolgi ctrl 31 (no result: Calb biofilm kill)
O=C1CCCN1CCCN1C(=O)N[C@@H](Cc2ccccc2)C1=O	PostGolgi ctrl 35.2
CCCCc1ccc(NS(=O)(=O)c2cccs2)cc1	PostGolgi ctrl 37 (no result: tolC growth inh)
Cc1ccc(Cl)cc1Nc1nc(-c2sc(NC(=O)c3ccco3)nc2C)cs1	none (no result: Calb biofilm kill, tolC growth inh, PTK2B oligo ant)
O=C1C2CC=CCC2C(=O)N1c1n[nH]c(CCc2ccccc2)n1 (stereo unspecified)	PostGolgi yeast 34 (no result: tolC growth inh)
O=C(Cn1c(=O)oc2cc(S(=O)(=O)N3CCCC3)ccc21)NC1CCCc2ccccc21 (stereo unspecified)	none (no result: PTK2B oligo ant, FAK blocker)
CCN(CC)c1ccc2cc(C(C)=O)c(=O)oc2c1	none (no result: tolC growth inh)
O=C(CN1CCN(S(=O)(=O)c2ccc(F)cc2)CC1)Nc1ccc(Cl)c(C(F)(F)F)c1	tolC growth inh 64, PostGolgi ctrl 33
Cn1nc(C(F)(F)F)c(C#N)c1N1CCN(c2ccc(F)cc2)CC1	PostGolgi ctrl 73 (no result: tolC growth inh)
CCOc1ccc(-c2csc(/C(C#N)=C\c3ccc(O)c([N+](=O)[O-])c3)n2)cc1	none (no result: Calb biofilm kill, tolC growth inh, FAK blocker, PostGolgi yeast, PostGolgi ctrl)
COc1ccccc1-c1cc(C(F)(F)F)nc(NCc2ccco2)n1	PostGolgi ctrl 31.1
CC(C)c1ccc(C(C(=O)NC(C)(C)C)N(C(=O)CNC(=O)c2ccco2)c2cccnc2)cc1 (stereo unspecified)	none (no result: tolC growth inh, PostGolgi yeast, PostGolgi ctrl)
CCCCCCCCn1c(N2CCN(c3cccc(Cl)c3)CC2)nc2c1c(=O)[nH]c(=O)n2C	none (no result: tolC growth inh)
CC(C)NS(=O)(=O)c1ccc(OCC(=O)NCCC2=CCCCC2)cc1	none (no result: tolC growth inh)
COc1ccc(NC(=O)CN2C(=O)c3cccc4cccc2c34)c(OC)c1	none (no result: tolC growth inh)
CN=Cc1sc2ccccc2c1O	none
CCOC(=O)CSc1nc(N)c(C#N)c(CC(C)C)c1C#N	PostGolgi ctrl 40
CCOC(=O)c1oc2nc(C(C)C)c3c(c2c1N)CC(C)(C)OC3	none (no result: tolC growth inh)
O=C(c1ccc(N2CCN(C3CC(=O)N(c4ccc(F)cc4)C3=O)CC2)cc1)c1cccnc1 (stereo unspecified)	none (no result: tolC growth inh, PTK2B oligo ant)
CN=C(Nc1ccc2c(c1)OCO2)SC1CC(=O)N(c2ccccc2)C1=O (stereo unspecified)	none
Cc1ccccc1NC(=O)c1ccc(C)c(S(=O)(=O)Nc2ccccn2)c1	none (no result: Calb biofilm kill, tolC growth inh)
CN(C)c1ccnc(-n2cccc2/C=N/OCc2ccc(F)cc2Cl)c1C#N	PostGolgi ctrl 34 (no result: tolC growth inh)
COc1cc2c(C(=O)N3CCN(c4ccccc4C)CC3)c(C)oc2cc1Br	PostGolgi ctrl 57 (no result: Calb biofilm kill, tolC growth inh)
CCC1CCCCN1C1Sc2ccc(C(=O)OC)cc2NC1=O (stereo unspecified)	PostGolgi ctrl 40 (no result: Calb biofilm kill)
COc1cccc(-c2noc(-c3cccs3)n2)c1	tolC growth inh 94
O=c1c2ccccc2nc(/C=C/c2cccc([N+](=O)[O-])c2)n1CCCO	none (no result: Calb biofilm kill, tolC growth inh, PostGolgi yeast, PostGolgi ctrl)
C=CCn1c(SCC(=O)Nc2sccc2C(N)=O)nc2ccc(Cl)cc2c1=O	PTK2B oligo ant -3.2 (no result: tolC growth inh)
CCOc1ccccc1C(=O)Nc1cccc(-c2nnc(-c3ccccc3)o2)c1	PostGolgi ctrl 31.5 (no result: tolC growth inh)
CC(C)OCCCNC(=O)c1cccs1	PostGolgi ctrl 32
CC(=O)NCCCc1nc2ccccc2n1Cc1ccc(C)cc1	none (no result: tolC growth inh)
COC(=O)NCC1(C)CC(NC(=O)OC)CC(C)(C)C1 (stereo unspecified)	none
COC(=O)Cn1c(=N)n(CCN2CCCCC2)c2ccccc21	none
Cc1ccc(S(=O)(=O)N(C)CC(O)Cn2c3ccccc3c3ccccc32)cc1 (stereo unspecified)	PostGolgi ctrl 79.7 (no result: tolC growth inh)
CCOC(=O)c1c(NC(=O)CN(CC)CC)sc2c1CCC2	tolC growth inh 100 (no result: Calb biofilm kill)
COCCn1c(SCc2csc(-c3ccccc3)n2)nc2ccccc21	PostGolgi ctrl 30 (no result: FAK blocker)
Nc1nonc1-c1nc2ccccc2n1Cc1ccccc1	PostGolgi ctrl 42
CCOC(=O)c1cc2sccc2n1CC(=O)Nc1ccc2c(c1)OCCO2	PTK2B oligo ant -3.9
N#C/C=C(/N)N1CCN(c2ccc(Cl)c(Cl)c2)CC1	PostGolgi yeast 32 (no result: Calb biofilm kill, tolC growth inh)
O=C(CSc1ccc2nnc(-c3ccncc3)n2n1)Nc1ccccc1F	none (no result: PTK2B oligo ant)
COc1ccccc1N1CCN(C(=O)c2cc(-c3ccco3)on2)CC1	none (no result: PTK2B oligo ant)
Cc1c(C)n(C(=O)CN2CCC(C)CC2)c2ccccc12	none (no result: tolC growth inh)
CC(C)Oc1cccc(C(=O)Nc2ccccc2N2CCOCC2)c1	none
Cc1ccc(Nc2cc(C)nn2-c2nc(C)cc(=O)[nH]2)cc1	tolC growth inh 100, PostGolgi yeast 94, PostGolgi ctrl 100
COc1ccc(CNC(=O)CN(Cc2ccc(Cl)cc2)S(=O)(=O)c2ccccc2)cc1	PostGolgi ctrl 39.1 (no result: tolC growth inh)
Cc1nnc(SCC(=O)Nc2ccccc2NC(=O)CSc2nnc(C)s2)s1	none
CCCOC(=O)NC1CCS(=O)(=O)C1 (stereo unspecified)	none (no result: tolC growth inh)
CCN(CC)C(=O)CCCOc1ccc(Cl)cc1Cl	none (no result: Calb biofilm kill)
O=C1N2c3ccccc3CCc3cccc(c32)C1(O)C(F)(F)F (stereo unspecified)	PostGolgi ctrl 50 (no result: Calb biofilm kill)
CNC(=O)CSc1nc2nc(C)cc(C)n2n1	none (no result: tolC growth inh)
CCN(CC)c1ccc2cc(-c3nnc(-c4ccncc4)o3)c(=O)oc2c1	PostGolgi ctrl 51 (no result: Calb biofilm kill)
CCC(=C(c1ccc(OC)cc1)c1ccc(OC)cc1)c1cn(CC(O)CN2CCN(C)CC2)c2ccccc12 (stereo unspecified)	PostGolgi ctrl 91 (no result: tolC growth inh, PTK2B oligo ant)
COc1ccc(CCNC(=O)CCn2c(=O)oc3ccccc32)cc1	Calb biofilm kill 21 (no result: PTK2B oligo ant, FAK blocker)
CC1(C)CC2CC(C)(CN2C(=O)COC(=O)c2n[nH]c(=O)c3ccccc23)C1 (stereo unspecified)	none (no result: Calb biofilm kill, FAK blocker)
Cc1cc(Cl)ccc1OC(C)C(=O)NCCCCc1ccccc1 (stereo unspecified)	none (no result: Calb biofilm kill, tolC growth inh)
COc1ccc(S(=O)(=O)Nc2ccc(O)c(Sc3ncn[nH]3)c2)cc1	none (no result: tolC growth inh, PostGolgi yeast, PostGolgi ctrl)

Bioassay records (PubChem BioAssay)
